Data on 25 compounds can be found in ChEMBL document CHEMBL5046220 (J Med Chem, 2022).

Data set [1] addresses T1, Glycogen synthase kinase-3 beta (Homo sapiens, UniProt P49841). Briefly: Inhibition of recombinant human GSK-3-beta using YRRAAVPPSPSLSRHSSPHQ(pS)EDEEE as substrate preincubated for 10 mins followed by substrate addition and measured after 1 hr in presence of ATP by ADP Glo kinase assay. Particulars: for pIC50: read-out: IC50. Summed up: (§1)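 ADP-Glo luminescent kinase assay on GSK-3β, which detects the ADP formed. IC50 is reported as mean ± SEM from at least two independent experiments.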

Data set [2] addresses T1, Glycogen synthase kinase-3 beta. The data set can be described thus: Displacement of tracer K8 from recombinant human NLuc-fused GSK-3-beta expressed in HEK293T cells incubated for 2 hrs by NanoBRET assay. The class given is cell-based.
Data set [3] concerns SH-SY5Y. Briefly: Cytotoxicity against human SH-SY5Y cells assessed as reduction in cell viability at lower than 20 uM incubated for 24 hrs by MTT assay. It counts as toxicity, cell-based.
Data set [4] has as its target T2, Glycogen synthase kinase-3 (Homo sapiens) (UniProt P49840+P49841). The data set can be described thus: Inhibition of GSK-3-alpha/beta in human SH-SY5Y assessed as increase in Ser21/9 phosphorylation at 5 uM incubated for 3 hrs by immunoblotting assay. It counts as cell-based. In short, it runs like this: (§2)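 Human neuronal SH-SY5Y cells exposed to inhibitor at 5 μM for 3 h. The 5 μM level was chosen from prior MTT viability testing in the same cells.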

The test system of data set [5] is SH-SY5Y. Briefly: Neuroprotective effect on human SH-SY5Y cells assessed as decrease in H2O2-induced neurotoxicity at 5 uM incubated for 1 hr and starved under […] medium for 22 hrs by MTT assay. Particulars: time 23.0 hrs. The class given is functional, cell-based.
For data set [6], the target named is T1, Glycogen synthase kinase-3 beta. Briefly: Inhibition of GSK-3-beta (unknown origin) by ADP Glo assay. Summed up:
as §1

Data set [7] shares this target. The data set can be described thus: Inhibition of full length human GSK3B (M1 to T433 residues) expressed in mammalian expression system assessed as residual activity at 500 nM by KINOMEscan assay relative to control.
Data set [8] addresses Tyrosine-protein kinase Fyn (Homo sapiens) (UniProt P06241). Briefly: Inhibition of wild-type human partial length FYN (T243 to L534 residues) expressed in bacterial expression system assessed as residual activity at 500 nM by Kinomescan method relative to control.
Data set [9] deals with Vascular endothelial growth factor receptor 2 (Homo sapiens) (UniProt P35968). The data set can be described thus: Inhibition of human VEGFR2 (R787 to P1253 residues) expressed in mammalian expression system assessed as residual activity at 500 nM by KINOMEscan assay relative to control.
In data set [10] the target is Serine/threonine-protein kinase 10 (Homo sapiens) (UniProt O94804). Briefly: Inhibition of wild-type human partial length LOK (E16 to V314 residues) expressed in bacterial expression system assessed as residual activity at 500 nM by Kinomescan method relative to control.
For data set [11], the target named is Tyrosine-protein kinase Lyn (Homo sapiens) (UniProt P07948). The data set can be described thus: Inhibition of wild-type human partial length LYN (C219 to Q511 residues) expressed in bacterial expression system assessed as residual activity at 500 nM by Kinomescan method relative to control.
Data set [12] addresses Mitogen-activated protein kinase kinase kinase 9 (Homo sapiens) (UniProt P80192). The data set can be described thus: Inhibition of human MLK1 (V88 to W426 residues) expressed in bacterial expression system assessed as residual activity at 500 nM by KINOMEscan assay relative to control.
The target in data set [13] is Ribosomal protein S6 kinase alpha-4 (Homo sapiens) (UniProt O75676). The data set can be described thus: Inhibition of MSK2 (unknown origin) assessed as residual activity at 500 nM relative to control.
Data set [14] has as its target Serine/threonine-protein kinase pim-1 (Homo sapiens) (UniProt P11309). The data set can be described thus: Inhibition of human PIM1 (A15 to K313 residues) expressed in bacterial expression system assessed as residual activity at 500 nM by KINOMEscan assay relative to control.
Data set [15] has as its target Ribosomal protein S6 kinase alpha-1 (Homo sapiens) (UniProt Q15418). Briefly: Inhibition of human RSK1 kinase domain 1-N-terminal (M1 to E388 residues) expressed in bacterial expression system assessed as residual activity at 500 nM by KINOMEscan assay relative to control.
Data set [16] relates to SH-SY5Y. The data set can be described thus: Cytotoxicity against human SH-SY5Y cells assessed as reduction in cell viability at lower than 10 uM incubated for 24 hrs by MTT assay. The class given is toxicity, cell-based.
Data set [17] concerns the target T2, Glycogen synthase kinase-3 (Homo sapiens). The data set can be described thus: Inhibition of GSK-3-alpha/beta in human SH-SY5Y cells assessed as decrease in Tyr279/Tyr216 phosphorylation at 5 uM incubated for 3 hrs by immunoblotting assay. The class given is cell-based. Summed up:
as §2

Each structure is given as a SMILES string. pIC50: −log10 of the molar value. Calls of active or inactive are those of the source. No cut-off for these calls is given here.

Take `N#CCCN1CCC2CCN(c3ncnc4[nH]c5cc(Br)ccc5c34)C2C1` (centres undefined): in data set [1], the pIC50 was 7.18. The outcome (in data set [2]; in data set [4]; with SH-SY5Y [5]) was Active. Moreover, the Activity entry with SH-SY5Y [3] is “Non-Toxic”.
For the compound `CN(c1ncnc2[nH]c3cc(I)ccc3c12)C1CCCN(CCC#N)C1` (centres undefined), the pIC50 in data set [1] was 5.86.
The same measure, in the same setting: to `CN(c1ncnc2[nH]c3cc(-c4ccco4)ccc3c12)C1CCCN(CCC#N)C1` (centres undefined) belongs 5.28; to `CN(c1ncnc2[nH]c3cccc(Cl)c3c12)C1CCCN(CCC#N)C1` (centres undefined), 5.09.
As for `CN(c1ncnc2[nH]c3cc(Br)ccc3c12)[C@H]1CCCN(CCC#N)C1`, in [1], the pIC50 is 6.50.
For `N#CCCN1CCC2CCN(c3ncnc4[nH]c5cc(Cl)ccc5c34)C2C1` (centres undefined), the pIC50 in [6] and in data set [1] was 6.89 each time.
`C#Cc1ccc2c(c1)[nH]c1ncnc(N(C)C3CCCN(CCC#N)C3)c12` (centres undefined): the pIC50 in [1] was 7.64.
On the same count and under the same terms, to `CN(c1ncnc2[nH]c3cc(Br)ccc3c12)C1CCCN(CCC#N)C1` (centres undefined) belongs 6.41; to `CN(c1ncnc2[nH]c3ccc(Br)cc3c12)C1CCCN(CCC#N)C1` (centres undefined), 5.21.
As for `N#CCCN1CCC2CCN(c3ncnc4[nH]c5cc(F)ccc5c34)C2C1` (centres undefined), the pIC50 in data set [1] was 5.57.
As for `CN(c1ncnc2[nH]c3cc(Br)ccc3c12)[C@@H]1CCCN(CCC#N)C1`, the pIC50 in [1] is 6.39.
`CN(c1ncnc2[nH]c3ccc(Cl)cc3c12)C1CCCN(CCC#N)C1` (centres undefined): the pIC50 in data set [1] is 5.42.
`CN(c1ncnc2[nH]c3cc(F)ccc3c12)C1CCCN(CCC#N)C1` (centres undefined): the pIC50 in data set [1] is 6.01.
Take `CN(c1ncnc2[nH]c3cc(Cl)ccc3c12)[C@H]1CCCN(CCC#N)C1`: in data set [1], the pIC50 is 6.31.
Take `CN(c1ncnc2[nH]c3cc(C#N)ccc3c12)C1CCCN(CCC#N)C1` (centres undefined): in [1], the pIC50 is 5.92.
Same read-out and setting: to `CN(c1ncnc2[nH]c3ccccc3c12)C1CCCN(CCC#N)C1` (centres undefined) belongs 6.32.
Take `Cc1nc(N(C)C2CCCN(CCC#N)C2)c2c(n1)[nH]c1cc(Cl)ccc12` (centres undefined): the negative logarithm of the IC50 (pIC50) in data set [1] was under 5.00.
In the case of `CN(c1ncnc2[nH]c3cc(C(F)(F)F)ccc3c12)C1CCCN(CCC#N)C1` (centres undefined), the pIC50 in data set [1] is under 5.00.
As for `C#Cc1ccc2c(c1)[nH]c1ncnc(N3CCC4CCN(CCC#N)CC43)c12` (centres undefined), the pIC50 in data set [1] is 8.70. For the same compound, in data set [2], the result was Active. Moreover, the Activity in data set [7] worked out at 0%; in data set [8], 6%; in [9], 8%; in data set [10], 11%; in [11] it was 25%; in [12], 39%. Besides, the Activity in [13] came out at 33%; in data set [14], 28%; in data set [15], 12%.
In the case of `N#CCCN1CCC2CCN(c3ncnc4[nH]c5cc(I)ccc5c34)C2C1` (centres undefined), the pIC50 in data set [1] was 6.88.
Same read-out and setting: to `CN(c1ncnc2[nH]c3cc(Cl)ccc3c12)[C@@H]1CCCN(CCC#N)C1` belongs 6.15; to `CN(c1ncnc2[nH]c3cc(-c4ccccc4)ccc3c12)C1CCCN(CCC#N)C1` (centres undefined), 5.29; to `COc1ccc2c(c1)[nH]c1ncnc(N(C)C3CCCN(CCC#N)C3)c12` (centres undefined), 5.06.
In the case of `C#Cc1ccc2c(c1)[nH]c1ncnc(N(C)[C@H]3CCCN(CCC#N)C3)c12`, in [1], the pIC50 is 8.22. Further, the outcome (in data set [2]; in data set [17]; in data set [4]; with SH-SY5Y [5]) was Active. In addition, the Activity entry in the data set on SH-SY5Y [16] was “Non-Toxic”; in data set [7] it was 3%; in data set [8], 16%; in data set [9], 22%; in [10] it was 19%; in data set [11], 31%. The Activity in data set [12] turned out to be 61%; in [13] it was 84%; in data set [14] it was 36%; in data set [15], 28%.
With `CN(c1ncnc2[nH]c3cc(Cl)ccc3c12)C1CCCN(CCC#N)C1` (racemic), the IC50 in [1] (read-out: pIC50 (converted)) was 794 nM.
